Laboratory results: ChEMBL document CHEMBL4425094, “Novel Benzo[a]quinolizidine Analogs Induce Cancer Cell Death through Paraptosis and Apoptosis” (J Med Chem, 2016)

Tests used:
[1] = system: MDA-MB-231; assay: Cytotoxicity against human MDA-MB-231 cells assessed as cell growth inhibition after 24 hrs by MTT assay; type: functional, cell-based; conditions: MDA-MB-231, 24 h
In short: (§1)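 Cells seeded 24 h in RPMI 1640 + 10% FBS. RWPE-1 was kept in K-SFM with bovine pituitary extract and EGF. Cells then exposed to compounds for 24 h at 37 °C, 5% CO2, with DMSO vehicle and docetaxel as positive control. MTT added for 4 h, absorbance read at 570 nm. Triplicate runs, IC50 reported as mean of three experiments.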

[2] = system: HeLa; assay: Cytotoxicity against human HeLa cells assessed as cell growth inhibition after 24 hrs by MTT assay; type: functional, cell-based; in short: as §1
[3] = system: K562; assay: Cytotoxicity against human K562 cells assessed as cell growth inhibition after 24 hrs by MTT assay; type: functional, cell-based; conditions: K562, 24 h; in short: as §1
[4] = system: PC-3; assay: Cytotoxicity against human PC3 cells assessed as cell growth inhibition after 24 hrs by MTT assay; type: functional, cell-based; conditions: PC-3, 24 h; in short: as §1
[5] = system: DU-145; assay: Cytotoxicity against human DU145 cells assessed as cell growth inhibition after 24 hrs by MTT assay; type: functional, cell-based; conditions: DU-145, 24 h; in short: as §1
[6] = system: MCF7; assay: Cytotoxicity against human MCF7 cells assessed as cell growth inhibition after 24 hrs by MTT assay; type: functional, cell-based; conditions: MCF7, 24 h; in short: as §1
[7] = system: RWPE-1; assay: Cytotoxicity against human RWPE1 cells assessed as cell growth inhibition after 24 hrs by MTT assay; type: cell-based; conditions: RWPE-1, 24 h; in short: as §1

Compound	IC50 [1]	IC50 [2]	IC50 [3]	IC50 [4]	IC50 [5]	IC50 [6]	IC50 [7]
CC[C@@H]1C[C@H](O)C/C=C(/C)[C@H]2c3cc(OCc4ccccc4)c(OCc4ccccc4)cc3CCN12	> 20 µM	> 20 µM	> 20 µM	> 20 µM	> 20 µM	> 20 µM	> 20 µM
O[C@H]1C[C@@H](c2ccccc2)N2CCc3cc(OCc4ccccc4)ccc3[C@@H]2C1	> 20 µM	> 20 µM	> 20 µM	> 20 µM	> 20 µM	> 20 µM	> 20 µM
C[C@@H]1CC(=O)C[C@H]2c3cc(OCc4cc(C(F)(F)F)cc(C(F)(F)F)c4)c(OCc4cc(C(F)(F)F)cc(C(F)(F)F)c4)cc3CCN12 (relative stereo)	> 20 µM	> 20 µM	> 20 µM	> 20 µM	> 20 µM	> 20 µM	> 20 µM
COc1cc2c(cc1OC)[C@@H]1C[C@H](O)C[C@@H](c3ccccc3)N1CC2	> 20 µM	> 20 µM	> 20 µM	> 20 µM	> 20 µM	> 20 µM	> 20 µM
CCCCCCOc1cc2c(cc1OCCCCCC)[C@@H]1CC(=O)C[C@@H](C)N1CC2 (relative stereo)	> 20 µM	> 20 µM	> 20 µM	> 20 µM	> 20 µM	> 20 µM	> 20 µM
O[C@@H]1C[C@@H](c2ccccc2)N2CCc3cc(OCc4ccccc4)c(OCc4ccccc4)cc3[C@@H]2C1	11.8 µM	11.2 µM	6.96 µM	8.37 µM	12 µM	20.1 µM	40 to 86.8 µM
O[C@H]1C[C@@H](c2ccccc2)N2CCc3ccccc3[C@@H]2C1	> 20 µM	> 20 µM	> 20 µM	> 20 µM	> 20 µM	> 20 µM	> 20 µM
CCCCCC[C@@H]1CC(=O)C[C@H]2c3cc(OCc4ccccc4)c(OCc4ccccc4)cc3CCN12 (relative stereo)	> 20 µM	> 20 µM	> 20 µM	> 20 µM	> 20 µM	> 20 µM	> 20 µM
COc1cc([C@@H]2CC(=O)C[C@H]3c4cc(OCc5ccccc5)c(OCc5ccccc5)cc4CCN23)cc(OC)c1OC (relative stereo)	> 20 µM	> 20 µM	> 20 µM	> 20 µM	> 20 µM	> 20 µM	> 20 µM
O[C@H]1C[C@@H](c2ccc(-c3ccccc3)cc2)N2CCc3cc(OCc4ccccc4)c(OCc4ccccc4)cc3[C@@H]2C1	> 20 µM	> 20 µM	> 20 µM	> 20 µM	> 20 µM	> 20 µM	> 20 µM
COc1ccc([C@@H]2C[C@@H](O)C[C@H]3c4cc(OCc5ccccc5)c(OCc5ccccc5)cc4CCN23)cc1OC	1.15 µM	3.46 µM	5.42 µM	1.51 µM	1.59 µM	2 µM	2.08 µM
Oc1cc2c(cc1O)[C@@H]1C[C@H](O)C[C@@H](c3ccccc3)N1CC2	> 20 µM	> 20 µM	> 20 µM	> 20 µM	> 20 µM	> 20 µM	> 20 µM
O[C@@H]1C[C@@H](c2ccccc2)N2CCc3cc(OCc4ccccc4)ccc3[C@@H]2C1	> 20 µM	> 20 µM	> 20 µM	> 20 µM	> 20 µM	> 20 µM	> 20 µM
O=C1C[C@@H](c2ccccc2)N2CCc3ccc(OCc4ccccc4)cc3[C@@H]2C1 (relative stereo)	> 20 µM	> 20 µM	> 20 µM	> 20 µM	> 20 µM	> 20 µM	> 20 µM
C[C@@H]1C[C@@H](O)C[C@H]2c3cc4c(cc3CCN12)OCO4	> 20 µM	> 20 µM	> 20 µM	> 20 µM	> 20 µM	> 20 µM	> 20 µM
C[C@@H]1CC(=O)C[C@H]2c3cc4c(cc3CCN12)OCO4 (relative stereo)	> 20 µM	> 20 µM	> 20 µM	> 20 µM	> 20 µM	> 20 µM	> 20 µM
O[C@@H]1C[C@@H](c2ccccc2)N2CCc3cc4c(cc3[C@@H]2C1)OCO4	> 20 µM	> 20 µM	> 20 µM	> 20 µM	> 20 µM	> 20 µM	> 20 µM
